Bioassay records: PubChem BioAssay, several laboratories
UCH37 DUB inh: blocks the human deubiquitinase UCH37 | Q9Y5K5 | purified proteasome/UCH37, Ub-AMC cleavage fluorescence | AID 588478 | inhibition, % (concentration not given with the values) | hit rate 0.33% among 330,000;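 active = mean inhibition over replicate wells above about 20%, limit read from the data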;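 note: 0% = compound-free wells with enzyme and 100% = wells lacking proteasome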
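Material: Human UCH37 enzyme supplied as purified proteasome complex | Schedule: 30 min preincubation with enzyme, 25 min cleavage at room temperature | Detection: AMC fluorescence 355/460 nm | Measure: % inhibition of Ub-AMC cleavage fluorescence | Controls: Wells without proteasome as full block, compound-free enzyme plus substrate as uninhibited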
TDP2 inh: TDP2 (human) inhibition, absorbance primary screen; O95551; recombinant TDP2, T5PNP hydrolysis, p-nitrophenol absorbance 415 nm; inhibition, % at 12.8 µM; hit rate 0.34% among 370,000; AID 720702;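 active = inhibition above the mean of all tested compounds plus 3 SD, set per campaign, cut at about 25% in these data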;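 note: 0% = DMSO with enzyme and 100% = buffer with substrate but no TDP2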
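Test system: Human TDP2 enzyme | Reagent: 5 mM T5PNP | Compound dosing: 12.8 µM single point, 1% DMSO | Incubation: Enzyme reaction with compound for 2 h at 37 °C | Technique: p-Nitrophenol epi absorbance | Read-out: % inhibition relative to enzyme-containing and enzyme-free wells | Benchmarks: High control without enzyme, low control DMSO plus TDP2 | Replicates: Singlicate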
NSD2 HMT inh: blocks human histone methyltransferase NSD2. NSD2 peptide methylation, AlphaScreen, 120 min. hit rate 0.54% among 310,000. O96028. inhibition, % at 12.5 µM; in the data active = inhibition above about 50%
LEDGF integ inh: blocks HIV-1 LEDGF/p75-dependent DNA integration | hit rate 0.64% among 370,000 | AID 743269 | TR-FRET IN-LEDGF/p75 DNA integration, Eu/Cy5 | inhibition, % at 3.7 µM;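 active = inhibition above the screen-wide mean plus 3 SD, cut at about 13% in these data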;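 note: signal is the Cy5 over europium emission ratio at 671 and 618 nm; 0% = plate median of compound wells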
CASP6 VEID inh: inhibitors of human caspase-6; purified caspase-6, Z-VEID-R110 cleavage fluorescence; inhibition, % at 12.5 µM; hit rate 0.53% among 350,000;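 active = mean inhibition across replicates at least about 35%, with every replicate also reaching that limit, limit read from the data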;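 note: 0% = median of neutral control wells and 100% = no fluorescence left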
AlphaScreen art: interferes with AlphaScreen signal, flagging NSD2 false positives; shares compounds with NSD2 HMT inh; AlphaScreen artifact counterscreen, preloaded methylated H4 peptide; AC35, µM (titrated, usually from 10 µM), for inactives: at the top dose activity change, negative = signal loss; hit rate 9.4% among 1,500; AID 1053174; call rule not given here
* marks the source's active call; other numbers are inactive results; . = no result shown. Only some compounds are listed: those with a hit (about 1.3% of all), similar ones and a draw of the others.

SMILES	UCH37 DUB inh	TDP2 inh	NSD2 HMT inh	LEDGF integ inh	CASP6 VEID inh	AlphaScreen art
Cc1ccc(NC(=O)CC2SC(=Nc3nccs3)N(C)C2=O)cc1C (configuration not stated)	2	.	.	.	.	.
Cc1ccc(N2CCOCC2)c2c1C(=O)c1ccccc1C2=O	5	5	57*	-1	3	4.3µM*
Cc1ccc(C(=O)NC(=S)NNC(=O)c2ccccc2O)cc1	5	-3	50*	5	.	-7%
CCOC(=O)C1=C(C)N=c2s/c(=C/c3cccc([N+](=O)[O-])c3O)c(=O)n2C1c1ccccc1 (configuration not stated)	.	-1	63*	11	17	8.7µM*
COc1cc(CNCc2cccnc2)ccc1OCc1ccccc1	1	-4	-4	-3	-10	.
CC(=O)Nc1ccc(S(=O)(=O)NCCSCc2ccc(Cl)cc2Cl)cc1	0	0	50*	1	.	0%
COc1ccc(CNC(=O)CN(c2ccc(C)cc2)S(=O)(=O)c2c(C)noc2C)cc1	7	-1	63*	0	2	-1%
C1=CC2=NC34CCCCC3CC3=C(CCCC3)N4C2=CC1=NC1CCCCC1 (configuration not stated)	2	.	.	.	.	.
O=C(CC(=O)Nc1ccc(Cl)cc1)N/N=C\c1cccc(F)c1	.	10	113*	-1	-1	2%
O=C1c2ccccc2C(=O)c2c(NCc3cccnc3)cccc21	2	7	1	-1	.	.
COc1ccccc1N1CCN(C2CCN(C(=O)c3cccc(F)c3)CC2)CC1	2	7	59*	-3	-5	-2%
COc1cc(N)c(C(=O)c2nccc3cc(OC)c(OC)cc23)cc1OC	5	5	72*	0	11	-2%
COc1cc(C=NNC(=O)c2cccc(N3CCCC3=O)c2)ccc1O	10	.	.	.	.	.
CCOC(=O)Nc1cc(C(=O)OC)ccc1C	0	4	119*	-3	-1	5%
Cc1cccnc1Nc1nc(-c2ccc(O)c(O)c2)cs1	3	-7	51*	-2	30	-10%
CC(C)(C)CN1CCNC(=O)C1CC(=O)N1CCC(C(=O)N2CCOCC2)CC1 (configuration not stated)	-19	-1	79*	0	-4	-4%
C=CCNC(=S)NN=C(C)c1ccc(-n2ccnc2)cc1	1	.	.	.	.	.
CC(=NNC(=O)c1cc(Br)ccc1O)c1cccs1	1	.	.	.	.	.
COc1ccc(-c2nnc3n2N=C(C)CS3)cc1	4	5	68*	2	.	-3%
CCN(C(=S)Nc1ccc(C(C)=O)cc1)C1CCCCC1	0	-15	53*	1	-2	-3%
Cc1cc(C(=O)c2cnc(N=CN(C)C)s2)c(F)cc1Cl	-1	.	.	.	.	.
CCn1c(SCC(=O)N2CCCCC2)nc2c1c(=O)n(C)c(=O)n2C	1	-11	69*	0	1	-1%
CN1/C(=N\O)c2cccc3cccc1c23	.	3	55*	-2	.	8%
COCc1cc(=O)n2[nH]c(-c3ccco3)cc2n1	-7	6	1	-3	-2	.
CC(=O)OCC1=C(C(=O)O)N2C(=O)C(NC(=O)COc3ccc(F)cc3)C2SC1 (configuration not stated)	2	10	2	7	26	.
SMILES	UCH37 DUB inh	TDP2 inh	NSD2 HMT inh	LEDGF integ inh	CASP6 VEID inh	AlphaScreen art
Cc1occc1C(=O)NN=CC1=C(N2CCOCC2)/C(=C\c2ccc(Cl)cc2Cl)CC1	-49	.	.	.	.	.
Cc1cc(SCC(=O)Nc2cccnc2Cl)nc2ccccc12	3	-13	65*	-4	-1	-4%
O=c1c2cnn(-c3ccccc3)c2nc(-c2ccco2)n1-c1ccccc1	5	2	115*	3	.	-4%
CC(Cn1nnc2ccccc21)=NOC(=O)c1cc(F)c(F)cc1Cl	3	.	.	.	.	.
CCn1c(NC(=O)c2ccccc2)nc2ccccc21	3	3	4	7	0	.
CC(C)(C)c1[nH]nc2c1C(C1C=CCCC1)C(C#N)=C(N)O2 (configuration not stated)	5	4	127*	-1	.	-6%
O=C(O)COc1ccc(/C=C/C(=O)c2ccc3ccccc3c2)cc1	-17	.	88*	.	.	-5%
Cc1nnc(NN=Cc2cc(C)n(-c3ccc(F)cc3)c2C)n1N	1	.	.	.	.	.
CN(C)S(=O)(=O)c1cccc(C(=O)OCC(=O)Nc2ccccc2OC(F)F)c1	-1	-3	-3	1	.	.
CCCOc1ccc(-c2nc(SCc3ccccc3)[nH]c(=O)c2C#N)cc1OC	-36	-27	66*	7	-3	0%
Cc1ccccc1S(=O)(=O)Cc1ccc(C(=O)NCCc2ccccc2)o1	-1	-12	35	-4	3	.
CS(=O)(=O)N1CCC2(CC1)OCCN2S(=O)(=O)c1ccccc1	-1	-12	0	3	-2	.
CNCCCOc1cccc(OC(C)C)c1	.	4	92*	3	.	-3%
NS(=O)(=O)c1ccc(NC(=S)NCc2ccccc2Cl)cc1	.	-2	2	-3	.	.
CCOC(=O)c1ccc(S(=O)(=O)N2CCN(c3ccccn3)CC2)cc1	3	-10	51*	-1	-1	-1%
CCOC(=O)C(Oc1ccc2c(-c3ccc(OC)cc3)cc(=O)oc2c1C)c1ccccc1 (configuration not stated)	2	-5	53*	1	.	-3%
Cc1ccc(NC(=O)CN2C(=O)N/C(=C/c3cc(C)n(-c4cccc(C(=O)O)c4)c3C)C2=O)cc1	3	-11	77*	26*	72*	-15%
COCc1c(C(=O)NN=Cc2cccnc2)nnn1-c1nonc1N	4	.	.	.	.	.
CSc1nc(NCCCN(C)C)c2c3c(sc2n1)CN(C)CC3	.	-16	6	-5	-30	.
Cc1cc2c(OCC(O)CNC3CCCCC3)cccc2[nH]1 (configuration not stated)	0	-2	54*	-1	-17	-2%
CC(C)(C)C1CCC2(CC1)C(Nc1cccc(C(F)(F)F)c1)=NC(=S)N2CC#N (configuration not stated)	2	3	64*	0	.	2%
COCC(=O)NN=Cc1ccc(OC/C=C/c2ccccc2)c(OC)c1	-6	.	.	.	.	.
COc1cc(/C=N/N=C2/C(=O)Nc3ccccc32)cc(OC)c1O	.	-2	67*	-5	.	-14%
COc1ccccc1C(C)=NNC(=O)c1nnn(-c2nonc2N)c1C(C)C	1	.	.	.	.	.
CC(=O)c1ccccc1NS(=O)(=O)c1cccc2nonc12	1	3	-1	-3	2	.
Cc1[nH]ccc(=O)c1OCc1ccccc1	0	0	.	1	.	.
CCc1ccc(N(CC(=O)NCc2ccc3c(c2)OCO3)C(=O)c2csnn2)cc1	-77	-3	60*	-1	.	-2%
CCN(CC)C(=O)CSc1nc2ccccc2c(=O)n1CCC(=O)NCc1ccc(F)cc1	1	-2	121*	0	.	0%
CC1C/C(=C/c2ccco2)C(=O)/C(=C/c2ccco2)C1 (configuration not stated)	7	.	.	.	.	.
